Source: ChEMBL document CHEMBL3763047, “Flavonoid derivatives as selective ABCC1 modulators: Synthesis and functional characterization” (Eur J Med Chem, 2016)
pIC50: −log10 of the molar value. Calls of active or inactive are those of the source. The calls are words filed in the database; no cut-off is given here.

What was measured:
[1] = biological target: ATP-dependent translocase ABCB1 (Homo sapiens, UniProt P08183); assay: Inhibition of ABCB1 in human KBV1 cells assessed as inhibition of calcein-AM efflux; assay type: cell-based; conditions: for pIC50: read-out: IC50; for IC50: kbv1
ATP-dependent translocase ABCB1, sequence (P08183 whole entry): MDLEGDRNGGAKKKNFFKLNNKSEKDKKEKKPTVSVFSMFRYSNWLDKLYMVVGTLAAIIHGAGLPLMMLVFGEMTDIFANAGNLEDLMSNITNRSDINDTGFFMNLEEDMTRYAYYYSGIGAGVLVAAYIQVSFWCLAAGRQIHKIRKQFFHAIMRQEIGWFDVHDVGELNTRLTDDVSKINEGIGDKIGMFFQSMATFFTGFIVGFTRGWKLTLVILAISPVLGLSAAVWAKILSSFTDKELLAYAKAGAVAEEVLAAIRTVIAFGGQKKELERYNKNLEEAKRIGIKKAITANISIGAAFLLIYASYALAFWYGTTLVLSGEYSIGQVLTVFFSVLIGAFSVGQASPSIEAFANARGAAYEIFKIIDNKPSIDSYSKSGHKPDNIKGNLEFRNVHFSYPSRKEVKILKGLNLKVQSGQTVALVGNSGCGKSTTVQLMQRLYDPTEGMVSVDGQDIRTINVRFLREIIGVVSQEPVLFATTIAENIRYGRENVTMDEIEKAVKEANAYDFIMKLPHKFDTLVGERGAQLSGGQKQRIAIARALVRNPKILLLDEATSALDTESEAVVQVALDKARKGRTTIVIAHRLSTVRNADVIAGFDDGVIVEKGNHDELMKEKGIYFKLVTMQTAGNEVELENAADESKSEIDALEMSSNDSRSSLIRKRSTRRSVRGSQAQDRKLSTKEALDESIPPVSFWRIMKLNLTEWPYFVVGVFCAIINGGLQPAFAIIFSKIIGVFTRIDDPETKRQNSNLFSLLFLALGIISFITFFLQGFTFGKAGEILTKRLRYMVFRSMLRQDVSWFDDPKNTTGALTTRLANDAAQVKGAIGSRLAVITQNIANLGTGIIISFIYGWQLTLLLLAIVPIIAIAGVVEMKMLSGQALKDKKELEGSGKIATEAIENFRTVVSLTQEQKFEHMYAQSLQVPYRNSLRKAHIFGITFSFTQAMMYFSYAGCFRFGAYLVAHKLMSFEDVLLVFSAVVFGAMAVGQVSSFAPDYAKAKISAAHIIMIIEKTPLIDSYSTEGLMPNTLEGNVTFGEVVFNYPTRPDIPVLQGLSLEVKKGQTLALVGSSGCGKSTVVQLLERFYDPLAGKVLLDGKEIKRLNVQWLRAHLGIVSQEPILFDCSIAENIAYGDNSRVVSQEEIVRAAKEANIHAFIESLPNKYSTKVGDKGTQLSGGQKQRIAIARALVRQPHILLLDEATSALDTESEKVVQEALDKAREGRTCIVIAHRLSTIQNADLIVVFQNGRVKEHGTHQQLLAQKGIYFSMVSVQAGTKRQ

[2] = biological target: MRP1 (ABCC1) (Homo sapiens, UniProt P33527); assay: (§1) Inhibition of human MRP1 expressed in MDCK2 cells assessed as inhibition of calcein-AM efflux at 30 uM relative to reversan; assay type: cell-based, MDCK-II; conditions: MDCK2 cells expressing human MRP1, probe calcein-AM, read-out: Imax
MRP1 (ABCC1), sequence (P33527 whole entry): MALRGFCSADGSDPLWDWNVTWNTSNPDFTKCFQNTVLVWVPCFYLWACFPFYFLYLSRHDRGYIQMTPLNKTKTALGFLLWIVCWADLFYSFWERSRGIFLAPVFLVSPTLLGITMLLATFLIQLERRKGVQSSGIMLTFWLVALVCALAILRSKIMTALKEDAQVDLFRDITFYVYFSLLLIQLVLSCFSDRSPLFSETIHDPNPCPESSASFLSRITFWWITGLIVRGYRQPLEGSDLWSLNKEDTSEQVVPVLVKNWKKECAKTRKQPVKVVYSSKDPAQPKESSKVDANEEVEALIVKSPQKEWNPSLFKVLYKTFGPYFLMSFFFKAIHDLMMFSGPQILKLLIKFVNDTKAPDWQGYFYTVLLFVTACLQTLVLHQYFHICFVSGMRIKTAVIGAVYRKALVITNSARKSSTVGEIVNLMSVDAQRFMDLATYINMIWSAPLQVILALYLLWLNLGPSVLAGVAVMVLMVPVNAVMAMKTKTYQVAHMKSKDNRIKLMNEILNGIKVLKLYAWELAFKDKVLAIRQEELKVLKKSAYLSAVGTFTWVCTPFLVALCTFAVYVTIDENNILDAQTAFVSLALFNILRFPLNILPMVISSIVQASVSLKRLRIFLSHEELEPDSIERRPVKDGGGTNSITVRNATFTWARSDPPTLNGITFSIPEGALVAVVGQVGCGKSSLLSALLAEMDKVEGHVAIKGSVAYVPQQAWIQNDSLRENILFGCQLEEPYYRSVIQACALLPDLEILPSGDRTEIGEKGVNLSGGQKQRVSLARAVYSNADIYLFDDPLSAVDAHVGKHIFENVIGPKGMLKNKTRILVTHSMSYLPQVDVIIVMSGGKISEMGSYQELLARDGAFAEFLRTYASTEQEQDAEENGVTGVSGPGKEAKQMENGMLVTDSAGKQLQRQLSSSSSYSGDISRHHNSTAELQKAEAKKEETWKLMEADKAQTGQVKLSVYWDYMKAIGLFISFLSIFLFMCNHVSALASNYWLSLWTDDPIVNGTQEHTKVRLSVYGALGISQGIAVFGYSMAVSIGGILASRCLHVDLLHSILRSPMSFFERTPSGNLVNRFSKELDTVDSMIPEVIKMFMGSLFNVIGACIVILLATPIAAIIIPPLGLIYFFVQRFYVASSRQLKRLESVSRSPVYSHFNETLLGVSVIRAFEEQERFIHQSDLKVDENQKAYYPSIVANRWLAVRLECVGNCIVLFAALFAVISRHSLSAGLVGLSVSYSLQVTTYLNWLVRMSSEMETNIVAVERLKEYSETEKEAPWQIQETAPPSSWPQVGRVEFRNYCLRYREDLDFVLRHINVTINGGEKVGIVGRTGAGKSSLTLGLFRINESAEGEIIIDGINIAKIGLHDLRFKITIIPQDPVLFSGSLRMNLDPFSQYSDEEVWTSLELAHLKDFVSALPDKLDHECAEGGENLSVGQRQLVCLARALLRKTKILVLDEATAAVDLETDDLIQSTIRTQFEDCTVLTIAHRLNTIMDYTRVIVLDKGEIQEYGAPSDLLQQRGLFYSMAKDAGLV
How it was run: (§2)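 MDCKII-MRP1 cells seeded at 20,000–25,000/well and washed next day with HEPES loading buffer, pH 7.4. Loaded 60 min at 37 °C with 0.5 µM calcein-AM in buffer with BSA and pluronic F127, plus compound (10 nM–100 µM). Cells were PFA-fixed, fluorescence read at 485/535 nm, DMSO control subtracted. […] Mean ± SEM, 2–4 experiments in triplicate.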

[3] = biological target: T1, Broad substrate specificity ATP-binding cassette transporter ABCG2 (Homo sapiens, UniProt Q9UNQ0); assay: Inhibition of ABCG2 in human MCF7/Topo cells by Hoechst 33342 assay; assay type: cell-based; conditions: for IC50: mcf7/topo; for pIC50: read-out: IC50
T1 sequence (Q9UNQ0 whole entry): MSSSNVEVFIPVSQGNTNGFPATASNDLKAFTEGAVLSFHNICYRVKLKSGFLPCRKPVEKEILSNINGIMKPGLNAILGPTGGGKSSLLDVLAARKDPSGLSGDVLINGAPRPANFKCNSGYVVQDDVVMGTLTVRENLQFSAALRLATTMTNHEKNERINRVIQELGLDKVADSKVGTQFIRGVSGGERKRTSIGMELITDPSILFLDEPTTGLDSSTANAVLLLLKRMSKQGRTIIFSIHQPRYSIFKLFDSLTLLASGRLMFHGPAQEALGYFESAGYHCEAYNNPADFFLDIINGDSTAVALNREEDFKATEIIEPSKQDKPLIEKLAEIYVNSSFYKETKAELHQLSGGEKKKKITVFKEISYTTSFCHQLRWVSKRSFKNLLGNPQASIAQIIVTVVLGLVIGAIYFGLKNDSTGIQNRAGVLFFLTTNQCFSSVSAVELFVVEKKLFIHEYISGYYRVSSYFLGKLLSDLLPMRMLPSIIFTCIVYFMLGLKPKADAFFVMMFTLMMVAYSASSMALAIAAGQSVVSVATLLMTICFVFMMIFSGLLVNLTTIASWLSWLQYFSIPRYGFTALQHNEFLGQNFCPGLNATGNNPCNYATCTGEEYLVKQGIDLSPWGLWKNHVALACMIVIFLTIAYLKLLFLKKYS

[4] = biological target: T2, ABCG2 (BCRP) (Homo sapiens, UniProt Q9UNQ0); assay: Inhibition of ABCG2 in human MCF7/Topo cells at 10 uM by Hoechst 33342 assay relative to fumitremorgin C; assay type: cell-based; conditions: probe Hoechst 33342, read-out: Imax
T2 sequence (Q9UNQ0 whole entry): T1 sequence (Q9UNQ0 whole entry)
How it was run: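 Hoechst 33342 microplate assay in ABCG2-overexpressing MCF-7/Topo cells, kept in EMEM with 10% FCS and 550 nM topotecan. Imax relative to 10 µM fumitremorgin C (100%). IC50 from four-parameter logistic fit. Mean ± SEM, 2–4 experiments.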

[5] = biological target: T3, Multidrug resistance-associated protein 1 (Homo sapiens, UniProt P33527); assay: as §1; assay type: cell-based, MDCK-II; conditions: mdck-ii, 30 µM; how it was run: as §2
T3 sequence (P33527 whole entry): as the sequence (P33527 whole entry) above

[6] = biological target: ABCB1 (P-glycoprotein) (Homo sapiens, UniProt P08183); assay: Inhibition of ABCB1 in human KBV1 cells assessed as inhibition of calcein-AM efflux at 1 uM relative to tariquidar; assay type: cell-based; conditions: probe calcein-AM, read-out: Imax
ABCB1 (P-glycoprotein), sequence (P08183 whole entry): as the sequence (P08183 whole entry) above

[7] = test system: HaCaT; assay: Cytotoxicity against human HaCaT cells at 1 to 10 uM after 140 hrs by kinetic crystal violet staining based assay; assay type: cell-based
How it was run: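 Spontaneously immortalized human HaCaT keratinocytes in RPMI-1640 with pyruvate, HEPES and added glucose, pre-treated with EDTA before trypsinization. Cytotoxicity followed in a kinetic assay.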

[8] = Chemical stability in DMEM culture medium supplemented with 10% FCS at 37 degC after 48 hrs by RP-HPLC analysis; assay type: physicochemical; conditions: cattle
How it was run: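 Compounds held in DMEM with 10% FCS at 37 °C for up to 48 h, then analysed for degradation.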

[9] = biological target: T3, Multidrug resistance-associated protein 1; assay: Inhibition of human ABCC1 transfected in MDCK2 cells assessed as potentiation of doxorubicin-induced cytotoxicity at 1 and 5 uM by crystal violet staining based assay; assay type: cell-based; conditions: mdck-ii
[10] = biological target: T3, Multidrug resistance-associated protein 1; assay: Inhibition of human ABCC1 transfected in MDCK2 cells assessed as potentiation of etoposide-induced cytotoxicity at 1 and 5 uM by crystal violet staining based assay; assay type: cell-based; conditions: mdck-ii
[11] = Cytotoxicity against human ABCC1 transfected MDCK2 cells assessed as reduction in cell proliferation at 10 uM by crystal violet staining based assay; assay type: ADME, Canis lupus familiaris; conditions: dog, mdck-ii
How it was run: (§3)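 MDCKII-MRP1 cells transfected with human ABCC1, kept in DMEM with 10% FCS at 37 °C and 5% CO₂. Kinetic crystal violet chemosensitivity assay with the modulator alone; proliferation followed over time.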

[12] = biological target: T1, Broad substrate specificity ATP-binding cassette transporter ABCG2; assay: Inhibition of human ABCG2 expressed in HEK293 cells by mitoxantrone flow cytometric analysis; assay type: cell-based
[13] = test system: Plasma; assay: Metabolic stability in NMRI mouse plasma assessed as compound degradation at 140 uM after 1 min to 24 hrs by RP-HPLC analysis
[14] = biological target: T3, Multidrug resistance-associated protein 1; assay: Inhibition of human ABCC1 transfected in MDCK2 cells assessed as potentiation of etoposide-induced cytotoxicity at 1 uM by crystal violet staining based assay; assay type: cell-based; conditions: mdck-ii
[15] = test system: MDCK2; assay: Antiproliferative activity against human ABCC1 transfected MDCK2 cells assessed as reduction in cell proliferation at 1.5 uM by crystal violet staining based assay; assay type: functional
[16] = test system: MDCK2; assay: Antiproliferative activity against human ABCC1 transfected MDCK2 cells assessed as reduction in cell proliferation at 10 uM by crystal violet staining based assay; assay type: functional; how it was run: as §3

Compound	pIC50 [1]	inhibition at 30 µM [2]	IC50 [3]	IC50 [1]	Emax at 10 µM [4]	pIC50 [3]	also measured
COc1cc2c(cc1OC)CN(CCc1ccc(NC(=O)c3cc(OC)c(OC)cc3NC(=O)c3cnc4ccccc4c3)cc1)CC2	6.66						
COc1cc(OC)c2c(=O)cc(N3CCN(Cc4ccccc4[N+](=O)[O-])CC3)oc2c1	< 4.00	68.8%			72.6%	4.42	
COc1cc(OC)c2c(=O)cc(N3CCN(Cc4ccc(C(F)(F)F)cc4)CC3)oc2c1	4.50					< 4.00	Imax [5]: 158.6%; inhibition at 1 µM [6]: 21.8%
COc1ccc(CCNC(=O)c2cc(=O)c3c(OCc4ccccc4)cccc3o2)cc1OC				Not Active	108%		
COc1cc(OC)c2c(=O)cc(N3CCN(CCc4ccccc4)CC3)oc2c1		44.5%		Not Active		< 4.00	Activity [7]: Non-toxic; Stability [8]: Stable
COc1cc(OC)c2c(=O)cc(N3CCN(C)CC3)oc2c1			Not Active	Not Active			
COc1ccc(CN2CCN(c3cc(=O)c4c(OC)cc(OC)cc4o3)CC2)cc1				Not Active		< 4.00	
O=C(NCCCN1CCOCC1)c1cnn2c(-c3ccccc3)cc(-c3ccccc3)nc12	5.17						inhibition (INH) [9]: Active; inhibition (INH) [10]: Active; Activity [11]: Non-toxic; inhibition at 1 µM [6]: 143%
COc1cc(OC)c2c(=O)cc(N3CCN(Cc4ccccc4)CC3)oc2c1			Not Active	Not Active			
COc1cc(OC)c2c(=O)cc(NCCCN3CCOCC3)oc2c1		14%	Not Active	Not Active			
CN(C)C(=O)CCSC(SCCC(=O)[O-])c1cccc(/C=C/c2ccc3ccc(Cl)cc3n2)c1.[Na+] (stereo not drawn)			Not Active	Not Active			
COc1cc(OC)c2c(=O)cc(N3CCN(Cc4ccc(F)c(F)c4)CC3)oc2c1	4.23	141%			50.4%	4.18	inhibition at 1 µM [6]: 14.3%
COc1cc(OC)c2c(=O)cc(N3CCN(Cc4ccc(SC(F)(F)F)cc4)CC3)oc2c1	4.44	136%				< 4.00	inhibition at 1 µM [6]: 29.4%
O=C(c1cc(=O)c2c(OCc3ccccc3)cccc2o1)N1CCN(Cc2ccccc2)CC1	4.80				84.1%	4.79	% inhibition [12]: 9.8%; inhibition at 1 µM [6]: 34.3%
COc1cc(OC)c2c(=O)cc(NCCc3ccc(OC)c(OC)c3)oc2c1				Not Active		< 4.00	
COc1cc(OC)c2c(=O)cc(N3CCN(Cc4ccc5nonc5c4)CC3)oc2c1		120%	Not Active	Not Active			inhibition (INH) [9]: Active; Stability [13]: Stable; Activity [7]: Non-toxic; inhibition (INH) [14]: Active; Stability [8]: Stable; Activity [11]: Non-toxic
COc1cc([C@@H]2c3cc4c(cc3[C@@H](O[C@@H]3O[C@@H]5CO[C@@H](C)O[C@H]5[C@H](O)[C@H]3O)[C@H]3COC(=O)[C@H]23)OCO4)cc(OC)c1O							Activity [15]: Active; Activity [16]: Active

Continued, in another order:

pIC50 [1]	inhibition at 30 µM [2]	IC50 [3]	IC50 [1]	Emax at 10 µM [4]	pIC50 [3]	Compound	also measured
	19.7%	Not Active	Not Active			COc1cc(OC)c2c(=O)cc(N3CCN(C(=O)c4ccc([N+](=O)[O-])cc4)CC3)oc2c1	
4.48	118%			31.9%	4.43	COc1cc(OC)c2c(=O)cc(N3CCN(CCc4ccc([N+](=O)[O-])cc4)CC3)oc2c1	Activity [7]: Non-toxic; Stability [8]: Stable; inhibition at 1 µM [6]: 54.8%
4.24	73.1%				< 4.00	COc1cc(OC)c2c(=O)cc(C(=O)N3CCN(Cc4ccc([N+](=O)[O-])cc4)CC3)oc2c1	Activity [7]: Non-toxic; inhibition at 1 µM [6]: 33.4%
< 4.00	115%			59.1%	4.00	COc1cc(OC)c2c(=O)cc(N3CCN(Cc4ccc(C#N)cc4)CC3)oc2c1	
4.08	139%				< 4.00	COc1cc(OC)c2c(=O)cc(C(=O)N3CCN(CCc4ccc([N+](=O)[O-])cc4)CC3)oc2c1	Activity [7]: Non-toxic; Stability [8]: Stable; inhibition at 1 µM [6]: 37.7%
	70.5%		Not Active	23.1%	4.92	COc1cc(O)c2c(=O)cc(C(=O)N3CCN(Cc4ccc([N+](=O)[O-])cc4)CC3)oc2c1	Activity [7]: Non-toxic; Stability [8]: Stable
	38.8%	Not Active	Not Active			COc1cccc2oc(N3CCN(Cc4ccc([N+](=O)[O-])cc4)CC3)cc(=O)c12	
		Not Active	Not Active			COc1cc(OC)c2c(=O)cc(N3CCN(Cc4ccc(N)cc4)CC3)oc2c1	
		Not Active	Not Active			COc1cc(OC)c2c(=O)cc(N3CCN(Cc4ccc(NC(C)=O)cc4)CC3)oc2c1	
	68.8%		Not Active	90.5%	4.46	COc1cc(O)c2c(=O)cc(C(=O)N3CCN(Cc4ccccc4[N+](=O)[O-])CC3)oc2c1	
	130%		Not Active	56.9%	4.06	COc1cc(OC)c2c(=O)cc(N3CCN(Cc4ccc([N+](=O)[O-])cc4)CC3)oc2c1	Activity [7]: Non-toxic; Stability [8]: Stable
< 4.00	98.8%				< 4.00	COc1cc(OC)c2c(=O)cc(N3CCN(Cc4ccc(S(=O)(=O)C(F)(F)F)cc4)CC3)oc2c1	
	64.1%		Not Active	22.6%		COc1cc(OC)c2c(=O)cc(N3CCN(c4ccc([N+](=O)[O-])cc4)CC3)oc2c1	
4.48				44%	4.42	COc1cc(OC)c2c(=O)cc(N3CCN(Cc4cccc([N+](=O)[O-])c4)CC3)oc2c1	Imax [5]: 193.3%; inhibition at 1 µM [6]: 29.2%
< 4.00	118%				< 4.00	COC(=O)c1ccc(CN2CCN(c3cc(=O)c4c(OC)cc(OC)cc4o3)CC2)cc1	
		Not Active	Not Active			COc1cc(OC)c2c(=O)cc(N3CCN(Cc4ccc(S(C)(=O)=O)cc4)CC3)oc2c1	
